According to ChEMBL document CHEMBL3046492, “Synthesis, insecticidal, and acaricidal activities of novel 2-aryl-pyrrole derivatives containing ester groups” (2008):
≈ marks a conversion by molar mass, not a printed value.

Legend:
Assay type in all cases: functional
Tetranychus cinnabarinus [1] = experiment: Acaricidal activity against adult Tetranychus cinnabarinus (carmine spider mite) in sieva bean plants assessed as mortality at 200 mg/kg treated for 3 secs measured after 2 days; settings: 48 h
Mythimna separata [2] = experiment: Insecticidal activity against fourth-instar larval stage of Mythimna separata (Oriental armyworm) in compound pretreated corn leaves assessed as mortality at 10 mg/kg at 25 +/-1 degC measured after 2 days
Aphis fabae [3] = experiment: Insecticidal activity against apterous adult stage of Aphis fabae (black bean aphids) in soybean tender shoots assessed as mortality treated for 5 secs measured after 48 hr
Procedure, shortened: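 This was a slightly modified FAO dip test. Soybean tender shoots carrying 40-60 healthy apterous adult aphids were dipped in diluted compound for 5 s. Excess fluid was removed, and shoots were kept in a conditioned room. Mortality was scored at 48 h, with testing at 25 ± 1 °C.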

Tetranychus cinnabarinus [4] = experiment: Acaricidal activity against adult Tetranychus cinnabarinus (carmine spider mite) in sieva bean plants assessed as mortality at 50 mg/kg treated for 3 secs measured after 2 days; settings: 48 h
Plutella xylostella [5] = experiment: Insecticidal activity against second-instar larval stage of Plutella xylostella (diamondback moth) in fresh cabbage leaves assessed as mortality treated for 15 secs before larval infestation by leaf disk assay; settings: foliar
Culex pipiens pallens [6] = experiment: Insecticidal activity against fourth-instar larval stage of Culex pipiens pallens (mosquito) assessed as mortality at 0.50 mg/kg at 25 +/-1 degC after 2 days; settings: 48 h
Procedure, shortened: (§1)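 Test solutions were prepared by adding 1 mL of each concentrated dilution to 99 mL water. Bioassays were run at 25 ± 1 °C on laboratory-reared insects.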

Mythimna separata [7] = experiment: Insecticidal activity against fourth-instar larval stage of Mythimna separata (Oriental armyworm) in compound pretreated corn leaves assessed as mortality at 5 mg/kg at 25 +/-1 degC measured after 2 days
Tetranychus cinnabarinus [8] = experiment: Acaricidal activity against adult Tetranychus cinnabarinus (carmine spider mite) in sieva bean plants assessed as mortality at 100 mg/kg treated for 3 secs measured after 2 days; settings: 48 h
Culex pipiens pallens [9] = experiment: Insecticidal activity against fourth-instar larval stage of Culex pipiens pallens (mosquito) assessed as mortality at 0.10 mg/kg at 25 +/-1 degC after 2 days; settings: 48 h; procedure, shortened: as §1
Aphis fabae [10] = experiment: Toxic ratio, ratio of Chlorfenapyr LC50 to compound LC50 for apterous adult stage of Aphis fabae (black bean aphids) measured after 48 hr
Culex pipiens pallens [11] = experiment: Insecticidal activity against fourth-instar larval stage of Culex pipiens pallens (mosquito) assessed as mortality at 0.25 mg/kg at 25 +/-1 degC after 2 days; settings: 48 h; procedure, shortened: as §1
Tetranychus cinnabarinus [12] = experiment: Acaricidal activity against adult two spot Tetranychus cinnabarinus (carmine spider mite) assessed as mortality at 25 +/-2 degC treated for 10 secs measured after 24 hr by slide immersion method
Procedure, shortened: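 Thirty adult female mites were fixed dorsally on double-sided tape on a slide with a small brush. Slides were immersed and shaken for 10 s in diluted test solution, and excess liquid was removed. Slides were then held at 25 ± 2 °C in a Petri dish with moist filter paper. Dead mites were counted at 24 h. There were 3 replicates of 30 mites each, with chlorfenapyr as standard. LC50 was obtained by Finney probit analysis.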

Nephotettix cincticeps [13] = experiment: Toxic ratio, ratio of Chlorfenapyr LC50 to compound LC50 for third-instar larval stage of Nephotettix cincticeps (green rice leafhopper) measured after 48 hr by seedling-dipping method
Nephotettix cincticeps [14] = experiment: Insecticidal activity against third instar larval stage of Nephotettix cincticeps (green rice leafhopper) in rice seedlings assessed as mortality treated for 15 secs before larval infestation measured after 48 hr by seedling-dipping method
Tetranychus cinnabarinus [15] = experiment: Toxic ratio, ratio of Chlorfenapyr LC50 to compound LC50 for adult two spot Tetranychus cinnabarinus (carmine spider mite) measured after 24 hr by slide immersion method
Plutella xylostella [16] = experiment: Toxic ratio, ratio of Chlorfenapyr LC50 to compound LC50 for second-instar larval stage of Plutella xylostella (diamondback moth) by leaf disk assay
Mythimna separata [17] = experiment: Insecticidal activity against fourth-instar larval stage of Mythimna separata (Oriental armyworm) in compound pretreated corn leaves assessed as mortality at 20 mg/kg at 25 +/-1 degC measured after 2 days

## CCOCn1c(-c2ccc(Cl)cc2)c(C#N)c(Br)c1C(F)(F)F [CHLORFENAPYR]
Tetranychus cinnabarinus [1]
  mortality at 200 mg/kg: 100%
Mythimna separata [2]
  mortality at 10 mg/kg: 100%
Aphis fabae [3]
  LC50: 12.2 µg/mL (≈ 30 µM)
Tetranychus cinnabarinus [4]
  mortality at 50 mg/kg: 93%
Plutella xylostella [5]
  LC50: 1.82 µg/mL (≈ 4.46 µM)
Culex pipiens pallens [6]
  mortality at 0.5 mg/kg: 100%
Mythimna separata [7]
  mortality at 5 mg/kg: 0%
Tetranychus cinnabarinus [8]
  mortality at 100 mg/kg: 97%
Culex pipiens pallens [9]
  mortality at 0.1 mg/kg: 100%
Aphis fabae [10]
  RatioLC50: 1
Culex pipiens pallens [11]
  mortality at 0.25 mg/kg: 100%
Tetranychus cinnabarinus [12]
  LC50: 1.14 µg/mL (≈ 2.8 µM)
Nephotettix cincticeps [13]
  RatioLC50: 1
Nephotettix cincticeps [14]
  LC50: 26.8 µg/mL (≈ 65.8 µM)
Tetranychus cinnabarinus [15]
  RatioLC50: 1
Plutella xylostella [16]
  RatioLC50: 1
Mythimna separata [17]
  mortality at 20 mg/kg: 100%

## CC(C)CC(=O)OCn1c(-c2ccc(Cl)cc2)c(C#N)c(Br)c1C(F)(F)F
Tetranychus cinnabarinus [1]
  mortality at 200 mg/kg: 100%
Mythimna separata [2]
  mortality at 10 mg/kg: 100%
Aphis fabae [3]
  LC50: 17.8 µg/mL (≈ 38.5 µM)
Tetranychus cinnabarinus [4]
  mortality at 50 mg/kg: 100%
Plutella xylostella [5]
  LC50: 1.88 µg/mL (≈ 4.05 µM)
Culex pipiens pallens [6]
  mortality at 0.5 mg/kg: 100%
Mythimna separata [7]
  mortality at 5 mg/kg: 0%
Tetranychus cinnabarinus [8]
  mortality at 100 mg/kg: 100%
Culex pipiens pallens [9]
  mortality at 0.1 mg/kg: 100%
Aphis fabae [10]
  RatioLC50: 0.69
Culex pipiens pallens [11]
  mortality at 0.25 mg/kg: 100%
Tetranychus cinnabarinus [12]
  LC50: 0.43 µg/mL (≈ 0.927 µM)
Nephotettix cincticeps [13]
  RatioLC50: 0.79
Nephotettix cincticeps [14]
  LC50: 34.1 µg/mL (≈ 73.6 µM)
Tetranychus cinnabarinus [15]
  RatioLC50: 2.65
Plutella xylostella [16]
  RatioLC50: 0.97
Mythimna separata [17]
  mortality at 20 mg/kg: 100%

## N#Cc1c(Br)c(C(F)(F)F)n(COC(=O)c2ccccc2)c1-c1ccc(Cl)cc1
Tetranychus cinnabarinus [1]
  mortality at 200 mg/kg: 100%
Mythimna separata [2]
  mortality at 10 mg/kg: 60%
Tetranychus cinnabarinus [4]
  mortality at 50 mg/kg: 100%
Culex pipiens pallens [6]
  mortality at 0.5 mg/kg: 100%
Mythimna separata [7]
  mortality at 5 mg/kg: 0%
Tetranychus cinnabarinus [8]
  mortality at 100 mg/kg: 100%
Culex pipiens pallens [9]
  mortality at 0.1 mg/kg: 10%
Culex pipiens pallens [11]
  mortality at 0.25 mg/kg: 20%
Mythimna separata [17]
  mortality at 20 mg/kg: 100%

## CCOC(=O)OCn1c(-c2ccc(Cl)cc2)c(C#N)c(Br)c1C(F)(F)F
Tetranychus cinnabarinus [1]
  mortality at 200 mg/kg: 100%
Mythimna separata [2]
  mortality at 10 mg/kg: 90%
Tetranychus cinnabarinus [4]
  mortality at 50 mg/kg: 84%
Culex pipiens pallens [6]
  mortality at 0.5 mg/kg: 100%
Mythimna separata [7]
  mortality at 5 mg/kg: 0%
Tetranychus cinnabarinus [8]
  mortality at 100 mg/kg: 89%
Culex pipiens pallens [9]
  mortality at 0.1 mg/kg: 100%
Culex pipiens pallens [11]
  mortality at 0.25 mg/kg: 100%
Mythimna separata [17]
  mortality at 20 mg/kg: 100%

## Cc1ccc(C(=O)OCn2c(-c3ccc(Cl)cc3)c(C#N)c(Br)c2C(F)(F)F)cc1
Tetranychus cinnabarinus [1]
  mortality at 200 mg/kg: 100%
Mythimna separata [2]
  mortality at 10 mg/kg: 100%
Tetranychus cinnabarinus [4]
  mortality at 50 mg/kg: 100%
Culex pipiens pallens [6]
  mortality at 0.5 mg/kg: 100%
Mythimna separata [7]
  mortality at 5 mg/kg: 0%
Tetranychus cinnabarinus [8]
  mortality at 100 mg/kg: 100%
Culex pipiens pallens [9]
  mortality at 0.1 mg/kg: 100%
Culex pipiens pallens [11]
  mortality at 0.25 mg/kg: 100%
Mythimna separata [17]
  mortality at 20 mg/kg: 100%

## CC(Oc1ccc(Cl)cc1)C(=O)OCn1c(-c2ccc(Cl)cc2)c(C#N)c(Br)c1C(F)(F)F (stereo not given)
Tetranychus cinnabarinus [1]
  mortality at 200 mg/kg: 98%
Mythimna separata [2]
  mortality at 10 mg/kg: 80%
Tetranychus cinnabarinus [4]
  mortality at 50 mg/kg: 94%
Culex pipiens pallens [6]
  mortality at 0.5 mg/kg: 100%
Mythimna separata [7]
  mortality at 5 mg/kg: 0%
Tetranychus cinnabarinus [8]
  mortality at 100 mg/kg: 95%
Culex pipiens pallens [9]
  mortality at 0.1 mg/kg: 100%
Culex pipiens pallens [11]
  mortality at 0.25 mg/kg: 100%
Mythimna separata [17]
  mortality at 20 mg/kg: 100%
